{"source": "ChEMBL document CHEMBL4043246", "about": "“Discovery of novel [1,2,4]triazolo[4,3-a]quinoxaline aminophenyl derivatives as BET inhibitors for cancer treatment” (Bioorg Med Chem Lett, 2017)", "key": {"[1]": {"target": "Histone acetyltransferase KAT2A (Homo sapiens) (UniProt Q92830)", "experiment": "Inhibition of human partial length GCN5L2 (E726 to K837 residues) expressed in bacterial expression system assessed as residual activity at 500 nM relative to control by BROMOscan assay"}, "[2]": {"target": "SWI/SNF-related matrix-associated actin-dependent regulator of chromatin subfamily A member 4 (Homo sapiens) (UniProt P51532)", "experiment": "Inhibition of human partial length SMARCA4 (A1448 to S1575 residues) expressed in bacterial expression system assessed as residual activity at 500 nM relative to control by BROMOscan assay"}, "[3]": {"target": "Chromatin remodeling regulator CECR2 (Homo sapiens) (UniProt Q9BXF3)", "experiment": "Inhibition of human partial length CECR2 (P423 to D543 residues) expressed in bacterial expression system assessed as residual activity at 500 nM relative to control by BROMOscan assay"}, "[4]": {"experiment": "Antiproliferative activity against human TY82 cells", "format": "functional, cell-based"}, "[5]": {"target": "ATPase family AAA domain-containing protein 2 (Homo sapiens) (UniProt Q6PL18)", "experiment": "Inhibition of human partial length ATAD2A (Q981 to R1108 residues) expressed in bacterial expression system assessed as residual activity at 500 nM relative to control by BROMOscan assay"}, "[6]": {"target": "Bromodomain and WD repeat-containing protein 1 (Homo sapiens) (UniProt Q9NSI6)", "experiment": "Inhibition of human partial length WDR9 BD2 (A1310 to E1430 residues) expressed in bacterial expression system assessed as residual activity at 500 nM relative to control by BROMOscan assay"}, "[7]": {"target": "Histone acetyltransferase KAT2B (Homo sapiens) (UniProt Q92831)", "experiment": "Inhibition of human partial length PCAF (G715 to D831 residues) expressed in bacterial expression system assessed as residual activity at 500 nM relative to control by BROMOscan assay"}, "[8]": {"target": "T1, Bromodomain-containing protein 4 (Homo sapiens, UniProt O60885)", "experiment": "Inhibition of BRD4 BD1-BD2 (unknown origin) using tetraacetylated histone peptide as substrate after 2 hrs by alphascreen assay"}, "[9]": {"target": "ATPase family AAA domain-containing protein 2B (Homo sapiens) (UniProt Q9ULI0)", "sequence (Q9ULI0 whole entry, the tested form may be a part)": "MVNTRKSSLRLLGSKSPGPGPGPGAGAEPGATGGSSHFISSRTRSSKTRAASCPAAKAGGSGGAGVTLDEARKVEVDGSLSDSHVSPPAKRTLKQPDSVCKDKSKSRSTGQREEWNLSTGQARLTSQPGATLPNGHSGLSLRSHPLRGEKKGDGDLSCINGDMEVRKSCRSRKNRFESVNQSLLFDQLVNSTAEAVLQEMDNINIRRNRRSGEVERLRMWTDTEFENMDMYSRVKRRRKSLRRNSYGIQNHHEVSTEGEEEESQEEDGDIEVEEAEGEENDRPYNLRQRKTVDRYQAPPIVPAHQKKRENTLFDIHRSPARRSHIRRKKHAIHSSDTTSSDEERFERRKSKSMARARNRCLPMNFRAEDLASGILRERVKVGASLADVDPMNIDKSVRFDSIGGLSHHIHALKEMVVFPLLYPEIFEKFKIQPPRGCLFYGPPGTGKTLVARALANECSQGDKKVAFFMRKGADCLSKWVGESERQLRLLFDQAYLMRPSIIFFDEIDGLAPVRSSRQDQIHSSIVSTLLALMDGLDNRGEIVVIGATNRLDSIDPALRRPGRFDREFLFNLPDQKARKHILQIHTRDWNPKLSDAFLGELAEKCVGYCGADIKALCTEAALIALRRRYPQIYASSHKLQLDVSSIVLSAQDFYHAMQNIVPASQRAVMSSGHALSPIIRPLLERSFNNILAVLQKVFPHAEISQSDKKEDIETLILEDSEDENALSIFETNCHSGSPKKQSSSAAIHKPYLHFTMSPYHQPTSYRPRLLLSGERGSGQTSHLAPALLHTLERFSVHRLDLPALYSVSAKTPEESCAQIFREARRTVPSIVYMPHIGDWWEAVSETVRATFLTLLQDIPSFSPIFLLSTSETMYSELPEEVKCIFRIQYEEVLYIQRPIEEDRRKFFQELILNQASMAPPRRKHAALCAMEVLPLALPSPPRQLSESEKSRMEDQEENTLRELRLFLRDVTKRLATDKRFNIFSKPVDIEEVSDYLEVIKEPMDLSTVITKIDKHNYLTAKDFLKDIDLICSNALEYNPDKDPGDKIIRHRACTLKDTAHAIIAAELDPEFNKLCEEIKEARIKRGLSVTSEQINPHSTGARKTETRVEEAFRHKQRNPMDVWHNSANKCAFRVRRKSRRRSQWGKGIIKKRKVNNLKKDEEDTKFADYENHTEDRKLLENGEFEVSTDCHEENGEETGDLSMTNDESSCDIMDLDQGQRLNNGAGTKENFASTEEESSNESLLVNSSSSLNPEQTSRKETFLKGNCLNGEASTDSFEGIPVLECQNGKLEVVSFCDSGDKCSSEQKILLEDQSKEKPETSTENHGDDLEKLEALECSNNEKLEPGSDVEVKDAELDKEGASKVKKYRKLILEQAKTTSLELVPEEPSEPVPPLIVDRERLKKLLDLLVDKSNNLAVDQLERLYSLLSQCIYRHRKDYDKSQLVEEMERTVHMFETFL", "experiment": "Inhibition of human partial length ATAD2B (Q955 to R1082 residues) expressed in bacterial expression system assessed as residual activity at 500 nM relative to control by BROMOscan assay"}, "[10]": {"experiment": "Cell cycle arrest in human TY82 cells assessed as accumulation at G2/M phase at 1 uM after 24 hrs by DAPI staining based assay (reference value: 9%)", "format": "functional"}, "[11]": {"target": "Bromodomain-containing protein 1 (Homo sapiens) (UniProt O95696)", "experiment": "Inhibition of human partial length BRD1 (E556 to A688 residues) expressed in bacterial expression system assessed as residual activity at 500 nM relative to control by BROMOscan assay"}, "[12]": {"target": "Protein polybromo-1 (Homo sapiens) (UniProt Q86U86)", "sequence (Q86U86 whole entry, the tested form may be a part)": "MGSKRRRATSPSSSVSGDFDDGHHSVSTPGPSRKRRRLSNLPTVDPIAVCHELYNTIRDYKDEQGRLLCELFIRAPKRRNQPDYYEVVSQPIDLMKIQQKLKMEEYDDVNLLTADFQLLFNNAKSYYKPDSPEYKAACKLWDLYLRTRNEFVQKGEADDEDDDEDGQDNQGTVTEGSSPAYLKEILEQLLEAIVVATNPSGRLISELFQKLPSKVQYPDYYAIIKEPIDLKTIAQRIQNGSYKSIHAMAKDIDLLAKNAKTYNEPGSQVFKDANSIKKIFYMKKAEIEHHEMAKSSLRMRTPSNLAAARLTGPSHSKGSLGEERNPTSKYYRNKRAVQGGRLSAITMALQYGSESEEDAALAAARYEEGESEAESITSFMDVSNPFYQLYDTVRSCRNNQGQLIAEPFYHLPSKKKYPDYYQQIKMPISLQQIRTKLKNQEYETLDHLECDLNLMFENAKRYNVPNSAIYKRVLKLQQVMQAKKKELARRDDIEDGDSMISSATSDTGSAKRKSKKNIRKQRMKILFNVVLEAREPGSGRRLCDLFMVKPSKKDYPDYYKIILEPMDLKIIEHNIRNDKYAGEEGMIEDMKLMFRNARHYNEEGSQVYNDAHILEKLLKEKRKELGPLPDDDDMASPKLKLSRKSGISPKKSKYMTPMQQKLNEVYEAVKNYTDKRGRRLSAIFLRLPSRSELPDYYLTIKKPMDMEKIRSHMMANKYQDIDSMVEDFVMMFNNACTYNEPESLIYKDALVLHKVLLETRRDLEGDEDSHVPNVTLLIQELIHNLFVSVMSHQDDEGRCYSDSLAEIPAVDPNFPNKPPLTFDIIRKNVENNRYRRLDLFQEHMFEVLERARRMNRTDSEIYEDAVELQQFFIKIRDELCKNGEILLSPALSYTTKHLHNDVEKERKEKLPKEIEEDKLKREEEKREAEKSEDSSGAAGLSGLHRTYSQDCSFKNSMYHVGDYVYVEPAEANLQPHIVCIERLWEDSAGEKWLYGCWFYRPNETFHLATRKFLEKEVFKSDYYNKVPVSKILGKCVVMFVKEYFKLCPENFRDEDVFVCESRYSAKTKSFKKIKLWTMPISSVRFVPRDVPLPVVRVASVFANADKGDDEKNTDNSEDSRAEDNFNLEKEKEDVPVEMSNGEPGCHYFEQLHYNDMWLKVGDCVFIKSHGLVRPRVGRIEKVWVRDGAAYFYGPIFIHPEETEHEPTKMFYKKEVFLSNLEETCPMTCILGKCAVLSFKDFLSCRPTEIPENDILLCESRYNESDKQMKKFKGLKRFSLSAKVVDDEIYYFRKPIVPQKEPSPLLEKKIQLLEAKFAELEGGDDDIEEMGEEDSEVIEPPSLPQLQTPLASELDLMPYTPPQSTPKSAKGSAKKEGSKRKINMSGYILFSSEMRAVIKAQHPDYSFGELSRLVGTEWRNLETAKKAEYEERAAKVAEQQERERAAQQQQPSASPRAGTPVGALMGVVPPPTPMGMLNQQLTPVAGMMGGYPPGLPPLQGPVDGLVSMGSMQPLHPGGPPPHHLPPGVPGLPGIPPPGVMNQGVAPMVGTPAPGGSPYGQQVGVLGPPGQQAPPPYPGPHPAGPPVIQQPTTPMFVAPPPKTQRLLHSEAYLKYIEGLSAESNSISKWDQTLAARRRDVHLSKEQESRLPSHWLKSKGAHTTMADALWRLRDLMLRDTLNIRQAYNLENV", "experiment": "Inhibition of human partial length PBRM1 BD2 (S178 to E291 residues) expressed in bacterial expression system assessed as residual activity at 500 nM relative to control by BROMOscan assay"}, "[13]": {"system": "THP-1", "experiment": "Antiproliferative activity against human THP1 cells", "format": "functional, cell-based"}, "[14]": {"target": "Bromodomain and PHD finger-containing protein 3 (Homo sapiens) (UniProt Q9ULD4)", "experiment": "Inhibition of human partial length BRPF3 (E588 to G701 residues) expressed in bacterial expression system assessed as residual activity at 500 nM relative to control by BROMOscan assay"}, "[15]": {"target": "Protein polybromo-1 (Homo sapiens) (UniProt Q86U86)", "experiment": "Inhibition of human partial length PBRM1 BD5 (S645 to D766 residues) expressed in bacterial expression system assessed as residual activity at 500 nM relative to control by BROMOscan assay"}, "[16]": {"target": "Bromodomain adjacent to zinc finger domain protein 2B (Homo sapiens) (UniProt Q9UIF8)", "experiment": "Inhibition of human partial length BAZ2B (S2054 to S2168 residues) expressed in bacterial expression system assessed as residual activity at 500 nM relative to control by BROMOscan assay"}, "[17]": {"system": "Rattus norvegicus", "experiment": "Cmax in rat at 20 mg/kg, po", "format": "ADME, organism-based", "design": "dose 20 mg/kg, route oral", "conditions": "in vivo", "procedure,_shortened": "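Peak plasma level after single oral dosing in rat at 5 or 20 mg/kg. Cmax is given in mg/mL as printed, with Tmax in hours.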"}, "[18]": {"experiment": "Cell cycle arrest in human TY82 cells assessed as accumulation at G1 phase at 3 uM after 24 hrs by DAPI staining based assay (reference value: 73%)", "format": "functional"}, "[19]": {"target": "Bromodomain-containing protein 3 (Homo sapiens) (UniProt Q15059)", "experiment": "Inhibition of human partial length BRD3 BD1 (P24 to E144 residues) expressed in bacterial expression system assessed as residual activity at 500 nM relative to control by BROMOscan assay"}, "[20]": {"target": "Transcription initiation factor TFIID subunit 1 (Homo sapiens) (UniProt P21675)", "sequence (P21675 whole entry, the tested form may be a part)": "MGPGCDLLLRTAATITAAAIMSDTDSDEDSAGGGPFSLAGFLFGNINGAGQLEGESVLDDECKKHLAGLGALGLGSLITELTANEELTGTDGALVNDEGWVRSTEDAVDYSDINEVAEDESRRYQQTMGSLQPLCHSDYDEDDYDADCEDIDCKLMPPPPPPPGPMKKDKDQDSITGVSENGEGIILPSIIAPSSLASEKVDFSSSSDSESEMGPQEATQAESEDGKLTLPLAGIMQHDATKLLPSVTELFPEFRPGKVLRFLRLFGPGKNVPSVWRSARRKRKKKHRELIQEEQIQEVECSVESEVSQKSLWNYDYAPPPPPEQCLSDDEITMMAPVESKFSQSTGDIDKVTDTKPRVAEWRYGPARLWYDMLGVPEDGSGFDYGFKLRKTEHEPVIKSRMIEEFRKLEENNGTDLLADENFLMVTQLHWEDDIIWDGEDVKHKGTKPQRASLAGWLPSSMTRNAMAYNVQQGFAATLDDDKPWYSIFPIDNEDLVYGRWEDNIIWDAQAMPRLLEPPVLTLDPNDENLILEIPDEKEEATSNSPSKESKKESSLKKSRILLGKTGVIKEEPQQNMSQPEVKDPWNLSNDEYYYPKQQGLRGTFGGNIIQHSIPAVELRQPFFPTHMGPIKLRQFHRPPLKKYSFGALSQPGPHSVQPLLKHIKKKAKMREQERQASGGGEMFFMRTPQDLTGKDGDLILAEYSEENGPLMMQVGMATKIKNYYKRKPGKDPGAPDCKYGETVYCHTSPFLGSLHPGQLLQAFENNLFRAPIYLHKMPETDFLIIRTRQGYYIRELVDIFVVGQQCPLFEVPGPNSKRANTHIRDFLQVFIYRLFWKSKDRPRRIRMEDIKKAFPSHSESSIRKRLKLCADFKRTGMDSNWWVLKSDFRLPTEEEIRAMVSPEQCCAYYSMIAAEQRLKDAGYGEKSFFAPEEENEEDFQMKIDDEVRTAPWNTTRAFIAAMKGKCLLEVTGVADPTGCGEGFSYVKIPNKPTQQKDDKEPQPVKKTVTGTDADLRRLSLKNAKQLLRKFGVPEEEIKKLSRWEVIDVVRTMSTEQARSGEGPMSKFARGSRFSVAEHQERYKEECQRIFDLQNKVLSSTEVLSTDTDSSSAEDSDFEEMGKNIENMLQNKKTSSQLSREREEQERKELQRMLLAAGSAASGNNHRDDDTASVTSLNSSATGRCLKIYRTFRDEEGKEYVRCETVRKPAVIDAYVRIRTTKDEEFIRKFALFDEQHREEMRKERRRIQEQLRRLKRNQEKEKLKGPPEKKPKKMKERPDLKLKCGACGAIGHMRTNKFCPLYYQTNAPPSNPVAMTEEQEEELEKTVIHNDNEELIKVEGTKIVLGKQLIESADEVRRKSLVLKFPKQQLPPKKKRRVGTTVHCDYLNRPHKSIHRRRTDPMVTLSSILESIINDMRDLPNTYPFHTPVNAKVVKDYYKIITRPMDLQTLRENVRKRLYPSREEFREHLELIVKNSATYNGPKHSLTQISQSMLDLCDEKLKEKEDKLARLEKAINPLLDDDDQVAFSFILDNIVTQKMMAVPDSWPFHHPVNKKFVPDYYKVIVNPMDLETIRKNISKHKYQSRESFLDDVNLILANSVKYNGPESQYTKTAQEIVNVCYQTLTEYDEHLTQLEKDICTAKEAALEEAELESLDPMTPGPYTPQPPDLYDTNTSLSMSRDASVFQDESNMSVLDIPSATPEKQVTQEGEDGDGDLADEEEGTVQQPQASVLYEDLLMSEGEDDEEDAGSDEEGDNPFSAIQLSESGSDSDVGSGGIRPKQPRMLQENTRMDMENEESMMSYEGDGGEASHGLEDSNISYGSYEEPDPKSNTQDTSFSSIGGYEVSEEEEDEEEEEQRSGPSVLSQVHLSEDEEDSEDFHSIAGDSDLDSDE", "experiment": "Inhibition of human partial length TAF1 BD2 (D1521 to D1656 residues) expressed in bacterial expression system assessed as residual activity at 500 nM relative to control by BROMOscan assay"}, "[21]": {"experiment": "Cell cycle arrest in human TY82 cells assessed as accumulation at G2/M phase at 10 uM after 24 hrs by DAPI staining based assay (reference value: 9%)", "format": "functional"}, "[22]": {"target": "Bromodomain testis-specific protein (Homo sapiens) (UniProt Q58F21)", "experiment": "Inhibition of human partial length BRDT BD1 (N21 to E137 residues) expressed in bacterial expression system assessed as residual activity at 500 nM relative to control by BROMOscan assay"}, "[23]": {"target": "T1, Bromodomain-containing protein 4", "experiment": "Binding affinity to BRD4 BD1 (unknown origin)"}, "[24]": {"target": "Transcription initiation factor TFIID subunit 1-like (Homo sapiens) (UniProt Q8IZX4)", "experiment": "Inhibition of human partial length TAF1L BD2 (Q1523 to D1654 residues) expressed in bacterial expression system assessed as residual activity at 500 nM relative to control by BROMOscan assay"}, "[25]": {"experiment": "Stability in mouse liver microsomes assessed as parent compound remaining after 30 mins", "format": "ADME, microsome", "conditions": "read-out: Stability", "procedure,_shortened": "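Incubated in vitro with mouse, rat or human liver microsomes for 30 minutes. Result expressed as percent of parent compound remaining.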"}, "[26]": {"target": "SWI/SNF-related matrix-associated actin-dependent regulator of chromatin subfamily A member 2 (Homo sapiens) (UniProt P51531)", "experiment": "Inhibition of human partial length SMARCA2 (S1377 to Q1486 residues) expressed in bacterial expression system assessed as residual activity at 500 nM relative to control by BROMOscan assay"}, "[27]": {"target": "T1, Bromodomain-containing protein 4", "experiment": "Inhibition of human partial length BRD4 BD2 (K333 to E460 residues) expressed in bacterial expression system assessed as residual activity at 500 nM relative to control by BROMOscan assay"}, "[28]": {"target": "Histone acetyltransferase p300 (Homo sapiens) (UniProt Q09472)", "experiment": "Inhibition of human partial length EP300 (A1040 to G1161 residues) expressed in bacterial expression system assessed as residual activity at 500 nM relative to control by BROMOscan assay"}, "[29]": {"experiment": "Cell cycle arrest in human TY82 cells assessed as accumulation at S phase at 3 uM after 24 hrs by DAPI staining based assay (reference value: 11%)", "format": "functional"}}, "note": "pIC50, pKd: −log10 of the molar value."}
{"smiles": "Cc1nnc2c(Nc3cccc(CNC(=O)C(C)C)c3)nc3ccccc3n12", "values": [{"measurement": "Activity", "setting": "[1]", "result": 100, "unit": "%"}, {"measurement": "Activity", "setting": "[2]", "result": 100, "unit": "%"}, {"measurement": "Activity", "setting": "[3]", "result": 88, "unit": "%"}, {"measurement": "pIC50", "setting": "[4]", "result": 5.60}, {"measurement": "Activity", "setting": "[5]", "result": 100, "unit": "%"}, {"measurement": "Activity", "setting": "[6]", "result": 100, "unit": "%"}, {"measurement": "Activity", "setting": "[7]", "result": 91, "unit": "%"}, {"measurement": "pIC50", "setting": "[8]", "result": 7.17}, {"measurement": "Activity", "setting": "[9]", "result": 96, "unit": "%"}, {"measurement": "Activity", "setting": "[10]", "result": 8, "unit": "%"}, {"measurement": "Activity", "setting": "[11]", "result": 100, "unit": "%"}, {"measurement": "Activity", "setting": "[12]", "result": 87, "unit": "%"}, {"measurement": "pIC50", "setting": "[13]", "result": 5.80}, {"measurement": "Activity", "setting": "[14]", "result": 87, "unit": "%"}, {"measurement": "Activity", "setting": "[15]", "result": 84, "unit": "%"}, {"measurement": "Activity", "setting": "[16]", "result": 93, "unit": "%"}, {"measurement": "Cmax", "setting": "[17]", "result": 4600, "unit": "ng/mL"}, {"measurement": "Activity", "setting": "[18]", "result": 89, "unit": "%"}, {"measurement": "Activity", "setting": "[19]", "result": 11, "unit": "%"}, {"measurement": "Activity", "setting": "[20]", "result": 36, "unit": "%"}, {"measurement": "Activity", "setting": "[21]", "result": 4, "unit": "%"}, {"measurement": "Activity", "setting": "[22]", "result": 19, "unit": "%"}, {"measurement": "pKd", "setting": "[23]", "result": 7.57}, {"measurement": "Activity", "setting": "[24]", "result": 83, "unit": "%"}, {"measurement": "remaining at 0.5 h", "setting": "[25]", "result": 0.024, "unit": "%"}, {"measurement": "Activity", "setting": "[26]", "result": 100, "unit": "%"}, {"measurement": "Activity", "setting": "[27]", "result": 16, "unit": "%"}, {"measurement": "Activity", "setting": "[28]", "result": 89, "unit": "%"}, {"measurement": "Activity", "setting": "[29]", "result": 2, "unit": "%"}]}
